Most compounds without a hit are left out; they make up all but 4.5% or so of the library.
PERK inhibitor: human PERK inhibition, primary cell-based screen. inhibition, % at 5.6 µM. CHO PERK-DD fusion, SEAP luminescence translation reporter. actives 0.17% (n = 220,000);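 active = inhibition above the mean inhibition of all tested compounds plus 3 SD, set separately per screening campaign, cut at about 2.9% in these data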;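 also: PERK kinase domain activated by AP20187 dimerizer at 100 nM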
AHR activator: activates the human aryl hydrocarbon receptor; P35869; AHR-responsive luciferase reporter cells, luminescence; activation, % at 5 µM; actives 2.5% (n = 320,000); in the data active = activation above about 47%
MDM2 E3 inh: blocks human Mdm2 ubiquitin ligase activity. cell-based MDM2 ubiquitination luciferase reporter, 2 h; 0 = plate control, 100 = twice control, blank-subtracted. signal enhancement, % at 5 µM. actives 0.11% (n = 210,000). AID 1230;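 active = signal enhancement of 30% or more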;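 also: luminescence tracks abundance of the self-degrading MDM2-luciferase fusion protein; higher signal means inhibition of MDM2 E3 ligase activity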
Target sequence (Q00987 whole entry, looked up, the tested form may be a part): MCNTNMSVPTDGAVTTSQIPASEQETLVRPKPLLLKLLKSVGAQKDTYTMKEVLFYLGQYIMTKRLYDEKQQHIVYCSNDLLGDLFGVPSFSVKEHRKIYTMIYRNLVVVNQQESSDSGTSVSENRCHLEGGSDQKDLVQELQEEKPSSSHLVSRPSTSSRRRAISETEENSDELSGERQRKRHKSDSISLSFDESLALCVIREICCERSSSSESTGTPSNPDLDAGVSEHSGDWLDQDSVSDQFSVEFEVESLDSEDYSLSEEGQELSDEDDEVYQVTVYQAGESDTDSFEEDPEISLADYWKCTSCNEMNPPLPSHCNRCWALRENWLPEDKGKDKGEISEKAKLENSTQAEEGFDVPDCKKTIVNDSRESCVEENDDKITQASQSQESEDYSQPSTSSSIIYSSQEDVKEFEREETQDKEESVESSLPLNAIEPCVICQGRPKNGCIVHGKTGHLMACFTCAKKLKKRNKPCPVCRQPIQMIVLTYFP
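system = mammalian cells stably expressing self-ubiquitinating, self-degrading MDM2 E3–luciferase fusion | quantity = 2000 cells per well seeded | incubation = 4 h cell settling then 2 h compound exposure, 37 °C | signal = SteadyLite luminescence, 15 min reagent step | benchmarks = plate control and blank wells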
NF-kB neuron act: raises NF-kB expression in human neuronal cells. NF-kB reporter expression; hits give high values. AID 1239. actives 1.6% (n = 190,000). fold change at 12.5 µM; in the data active = fold change above about 3.3
STAT1 activator: activators of IFN-gamma induced STAT1 signaling. NIH 3T3 STAT1-luciferase reporter, luminescence; 100% = IFN-gamma alone, no compound. activation (% of control), % at 5.5 µM. actives 2.6% (n = 200,000). AID 932;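 active = activation above the screen-wide mean activation plus 3 SD, cut at about 130% in these data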
APP 5'UTR act: activates APP 5'UTR luciferase reporter; AID 1276; SH-SY5Y APP 5'UTR luciferase reporter, luminescence; zero percent = DMSO vehicle wells; activation, % at 2 µM; actives 1% (n = 190,000);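 active = activation above a set limit, based on mean plus 3 SD of controls, cut at about 140% in these data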
STAT1 activ conf: STAT1 activation, confirmation assay. shares compounds with STAT1 activator. NIH 3T3 STAT1-luciferase reporter, IFN-gamma potentiation, luminescence; 100% = IFN-gamma EC80 alone, no compound. activation (% of control), % at 5.7 µM. actives 97% (n = 1,200);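 active = activation above a set limit carried over from the earlier primary STAT1 screen, cut at about 140% in these data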
NFkB act STAT1ct: NF-kappaB activation in STAT1 activator counter-screen; shares compounds with STAT1 activator; HEK293T NF-kB luciferase reporter, TNF-alpha stimulated, luminescence; 100% = TNF-alpha with vehicle only; activation (% of control), % at 5.7 µM; actives 43% (n = 1,200); AID 1306;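 active = activation above the mean of solvent-only control wells plus 3 SD, set per campaign, cut at about 130% in these data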;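 also: TNF-alpha given at a submaximal dose yielding about 80% of full reporter signal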
STAT3 act STAT1c: counter-screen for STAT1 activators: human STAT3 activation. shares compounds with STAT1 activator. U3A cells STAT3-luciferase reporter, IL-6, luminescence; cells lack STAT1; 100 = IL-6 alone, no compound effect. activation (% of control), % at 5.7 µM. actives 46% (n = 1,200). AID 1316;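 active = activation above the solvent-only control well mean plus 3 SD, set per plate batch, cut at about 110% in these data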;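 also: higher means more STAT3 reporter activation so hits are non-selective activators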
Numbers stand for hits; - = inactive; . = no result given.

SMILES	PERK inhibitor	AHR activator	MDM2 E3 inh	NF-kB neuron act	STAT1 activator	APP 5'UTR act	STAT1 activ conf	NFkB act STAT1ct	STAT3 act STAT1c
C[C@@H]1CN([C@@H](C)CO)C(=O)Cc2cc(NS(=O)(=O)c3cn(C)cn3)ccc2O[C@@H]1CN(C)C(=O)Nc1ccccc1	.	-	.	.	.	.	.	.	.
C/C(=N\O)c1sc(-c2ccccc2)nc1C	-	.	-	6.4	156	177	190	-	121
CCc1ccc(C(=O)CCC(=O)Nc2ccc(OC)c(S(=O)(=O)N3CCCCC3)c2)cc1	.	-	.	.	.	.	.	.	.
CCOC(=O)Cn1nc(C)c(NC(=O)c2ccc([N+](=O)[O-])c(C)c2)c1C	-	-	-	-	-	-	.	.	.
CC(=O)/C=C(\C)Nc1ccc(-c2cnc(-c3ccccc3)o2)cc1	-	-	-	4.8	180	-	186	-	-
CCCCNC(=O)Nc1nc2ccccc2s1	-	-	-	-	151.5	148.2	186.0	-	115.7
COc1ccc(/C(N)=N/OC(=O)c2ccc3c(c2)OCO3)cc1OC	-	-	-	-	-	-	.	.	.
Fc1cccc2sc(Nc3nc4cc5c(cc4s3)OCCO5)nc12	-	60	-	-	170	162	249	-	132
CC(=O)Nc1nc(COc2ccccc2)cs1	-	-	-	-	-	-	.	.	.
CCC(C)NC(=O)c1cc(-c2ccc(OC)cc2)on1 (stereo unspecified)	-	-	-	3.4	157	-	179	-	-
O=P(O)(CN1CCCCCC1)CN1CCCCCC1	-	.	-	-	153.0	-	-	-	-
COc1ccc(CCNc2cc(C)nc3c(-c4ccccc4)cnn23)cc1OC	-	-	-	-	-	-	.	.	.
C/C(=N/NC(=O)c1ccoc1C)c1cccc(NC(=O)C2CC2)c1	-	-	-	-	159.2	-	-	-	-
CCN1C(=S)SC(=O)C1=C1C=C(C)N(Cc2ccco2)C(C)=C1	-	-	-	-	197.8	-	277.9	150.8	126.5
N#CC1=C2SC=C(c3ccc(Br)cc3)N2CCCC1=O	-	-	-	6.81	156.9	175.7	193.7	147.0	-
Cc1ccc2cc3cc(C(=O)N4CCCCC4C)oc3nc2c1 (stereo unspecified)	-	-	-	3.5	166	197	216	136	-
Cn1ccc(C(=O)N/N=C/c2cccnc2)n1	.	-	.	.	.	.	.	.	.
Cc1ccc(-c2nn(-c3ccccc3)cc2/C=N/O)cc1	.	-	.	.	.	.	.	.	.
Clc1ccc(-n2ncc3c(NCC4CCCO4)ncnc32)cc1 (stereo unspecified)	-	-	-	3.4	163	156	254	-	-
Clc1ccc(-c2csc(N3CCOCC3)n2)cc1	-	.	-	4.93	159.5	-	176.5	139.0	-
CCc1n[nH]c(=S)n1/N=C/c1ccc(-c2ccc(Br)cc2)o1	.	-	.	.	.	.	.	.	.
Cc1ccc(OCC(=O)N/N=C/c2ccccc2)c([N+](=O)[O-])c1	-	.	-	-	-	-	.	.	.
COc1ccc(C(=O)/C=C/c2cn(CC(O)CN3CCOCC3)c3ccccc23)cc1 (stereo unspecified)	-	-	-	-	-	-	.	.	.
O=C(Nc1cccc(NC(=O)c2sc3ccccc3c2Cl)c1)c1ccco1	-	-	-	-	-	-	.	.	.
NC(=NCc1ccc2c(c1)OCO2)NC(=O)c1ccccc1	-	.	-	-	-	-	.	.	.
COc1ccc(-c2nnc(SC(C)C(=O)NNC(=O)c3ccc(C)cc3)o2)cc1 (stereo unspecified)	-	-	-	-	-	-	.	.	.
COc1ccc2nc(-c3ccccc3)[nH]c2c1	-	-	-	5.54	153.3	177.9	198.7	-	-
